The values that follow come from paper PMC9563295 (Journal of the American Chemical Society, 2022).

Numbered stars: 1 amine (or outer) side, 2 acyl side, 3 side chain; on linkers, the order of the positions; unused ones are H or OH. Bridge positions count the residues as written; N and C are the ends. Square brackets hold non-standard residues; d marks the D form. Peptide text beside a SMILES is read from it. ξ: configuration not given here. ξβ3hPhg = O=C(CC(N[*:1])c1ccccc1)[*:2]; ξPhg = NC(C(=O)O)c1ccccc1; βAla = NCCC(=O)O

Sequence of hEGFR (P00533 25-1210): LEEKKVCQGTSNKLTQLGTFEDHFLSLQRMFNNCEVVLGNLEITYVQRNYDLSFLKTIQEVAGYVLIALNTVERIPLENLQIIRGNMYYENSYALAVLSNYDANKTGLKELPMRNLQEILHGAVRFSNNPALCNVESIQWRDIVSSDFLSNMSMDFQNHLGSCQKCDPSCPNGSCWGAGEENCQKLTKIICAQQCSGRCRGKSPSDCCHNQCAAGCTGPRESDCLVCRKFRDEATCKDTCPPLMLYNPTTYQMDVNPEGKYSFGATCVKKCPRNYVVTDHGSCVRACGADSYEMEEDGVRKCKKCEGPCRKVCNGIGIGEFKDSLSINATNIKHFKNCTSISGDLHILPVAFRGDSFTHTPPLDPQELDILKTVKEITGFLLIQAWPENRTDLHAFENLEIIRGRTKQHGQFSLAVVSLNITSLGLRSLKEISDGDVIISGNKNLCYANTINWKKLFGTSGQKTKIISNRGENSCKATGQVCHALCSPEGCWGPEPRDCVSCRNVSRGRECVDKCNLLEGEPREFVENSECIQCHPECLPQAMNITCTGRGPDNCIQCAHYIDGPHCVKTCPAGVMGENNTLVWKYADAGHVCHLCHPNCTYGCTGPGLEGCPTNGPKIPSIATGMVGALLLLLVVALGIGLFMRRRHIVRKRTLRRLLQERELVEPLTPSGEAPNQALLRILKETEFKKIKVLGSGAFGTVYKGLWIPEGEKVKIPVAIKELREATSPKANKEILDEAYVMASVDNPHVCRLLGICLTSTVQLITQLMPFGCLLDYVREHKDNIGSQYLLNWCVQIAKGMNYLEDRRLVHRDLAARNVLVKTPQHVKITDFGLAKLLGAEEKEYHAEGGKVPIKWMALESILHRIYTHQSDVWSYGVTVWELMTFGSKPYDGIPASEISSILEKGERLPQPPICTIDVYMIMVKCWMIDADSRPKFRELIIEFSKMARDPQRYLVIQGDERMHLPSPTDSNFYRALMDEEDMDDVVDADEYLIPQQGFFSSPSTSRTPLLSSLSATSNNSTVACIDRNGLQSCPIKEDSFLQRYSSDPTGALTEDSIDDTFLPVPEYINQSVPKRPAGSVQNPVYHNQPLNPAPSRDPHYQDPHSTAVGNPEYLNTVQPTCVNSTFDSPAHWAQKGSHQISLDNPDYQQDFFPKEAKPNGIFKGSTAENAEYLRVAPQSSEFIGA

One data set concerns the target hEGFR (Homo sapiens, UniProt P00533). The data set is described as follows: Binding kinetics analysis by surface plasmon resonance. The conditions noted are these: KD compared with 2D and 18D. (SPR reads the build-up and loss of mass on a sensor chip optically.)
Turning to `CC(C)[C@@H]1NC(=O)[C@H](CCCNC(=N)N)NC(=O)[C@H](Cc2ccc(O)cc2)NC(=O)[C@H](C(C)C)NC(=O)[C@H](C(C)C)NC(=O)[C@H](CCCNC(=N)N)NC(=O)[C@H](CC(=O)O)NC(=O)[C@H](CC(=O)O)NC(=O)CCNC(=O)[C@H](Cc2ccc(O)cc2)NC(=O)[C@H](Cc2ccc(O)cc2)NC(=O)[C@H](Cc2ccccc2)NC(=O)[C@@H](Cc2ccc(O)cc2)NC(=O)CSC[C@@H](C(=O)NCC(N)=O)NC(=O)CC(c2ccccc2)NC1=O` (stereo partly drawn) [D4β] ({CH2CO}-[dY]FYY[βAla]DDRVVYRV[ξβ3hPhg]CG-NH2; thioether N-15), the “fold stronger binding affinity in comparison with 2D and 18D” value was “approximately 10 fold”. The same measure, in the same setting: the result for `CC(C)C[C@@H]1NC(=O)CC(c2ccccc2)NC(=O)[C@H](CC(C)C)NC(=O)[C@H](Cc2ccc(O)cc2)NC(=O)CSC[C@@H](C(=O)NCC(N)=O)NC(=O)[C@H](Cc2ccc(O)cc2)NC(=O)[C@H](CC(C)C)NC(=O)[C@H](Cc2ccc(O)cc2)NC(=O)[C@H](CCCNC(=N)N)NC(=O)[C@H](CC(N)=O)NC(=O)[C@@H]2CCCN2C(=O)CC(c2ccccc2)NC(=O)[C@H](CCCNC(=N)N)NC(=O)[C@H](CCCNC(=N)N)NC(=O)CC(c2ccccc2)NC(=O)[C@H](Cc2ccc(O)cc2)NC1=O` (stereo partly drawn) [L2β, ^AcYL^βXLY^βXRR^βXPNRYLYCG-NH2] ({CH2CO}-YL[ξβ3hPhg]LY[ξβ3hPhg]RR[ξβ3hPhg]PNRYLYCG-NH2; thioether N-16) reads “approximately 10 fold”.

Test system in a further data set: not listed separately
The data set can be described thus: Serum stability assay. As to conditions: human serum, 37 °C; mutant vs parent L2β or D4β. Type of data set: in vitro ADME. The gist of the method:
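Test peptides (parents plus Ala, backbone-shortening and sidechain-deletion mutants) incubated in human serum at 37 °C for up to 72 h. Percentage of remaining peptide over time estimated by LC/MS, and half-life (t1/2) derived from the decay.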
In the case of `CC(C)[C@@H]1NC(=O)[C@H](CCCNC(=N)N)NC(=O)[C@H](Cc2ccc(O)cc2)NC(=O)[C@H](C(C)C)NC(=O)[C@H](C(C)C)NC(=O)[C@H](CCCNC(=N)N)NC(=O)[C@H](CC(=O)O)NC(=O)[C@H](CC(=O)O)NC(=O)[C@H](C)NC(=O)[C@H](Cc2ccc(O)cc2)NC(=O)[C@H](Cc2ccc(O)cc2)NC(=O)[C@H](Cc2ccccc2)NC(=O)[C@@H](Cc2ccc(O)cc2)NC(=O)CSC[C@@H](C(=O)NCC(N)=O)NC(=O)CC(c2ccccc2)NC1=O` (stereo partly drawn) [D4A.1] ({CH2CO}-[dY]FYYADDRVVYRV[ξβ3hPhg]CG-NH2; thioether N-15), the “fold lower t1/2 than the parent peptide” value stood at 26 fold. On the same count and under the same terms, the result for `CC(C)[C@@H]1NC(=O)[C@H](CCCNC(=N)N)NC(=O)[C@H](Cc2ccc(O)cc2)NC(=O)[C@H](C(C)C)NC(=O)[C@H](C(C)C)NC(=O)[C@H](CCCNC(=N)N)NC(=O)[C@H](CC(=O)O)NC(=O)[C@H](CC(=O)O)NC(=O)CCNC(=O)[C@H](Cc2ccc(O)cc2)NC(=O)[C@H](Cc2ccc(O)cc2)NC(=O)[C@H](Cc2ccccc2)NC(=O)[C@@H](Cc2ccc(O)cc2)NC(=O)CSC[C@@H](C(=O)NCC(N)=O)NC(=O)[C@H](C)NC1=O` [D4A.2] ({CH2CO}-[dY]FYY[βAla]DDRVVYRVACG-NH2; thioether N-15) reads 2.6 fold.

As for `CC(C)[C@@H]1NC(=O)[C@H](CCCNC(=N)N)NC(=O)[C@H](Cc2ccc(O)cc2)NC(=O)[C@H](C(C)C)NC(=O)[C@H](C(C)C)NC(=O)[C@H](CCCNC(=N)N)NC(=O)[C@H](CC(=O)O)NC(=O)[C@H](CC(=O)O)NC(=O)CNC(=O)[C@H](Cc2ccc(O)cc2)NC(=O)[C@H](Cc2ccc(O)cc2)NC(=O)[C@H](Cc2ccccc2)NC(=O)[C@@H](Cc2ccc(O)cc2)NC(=O)CSC[C@@H](C(=O)NCC(N)=O)NC(=O)CC(c2ccccc2)NC1=O` (stereo partly drawn) [D4α.1] ({CH2CO}-[dY]FYYGDDRVVYRV[ξβ3hPhg]CG-NH2; thioether N-15), the “fold lower t1/2 than the parent peptide” value is given as 2 fold. The same measure, in the same setting: the result for `CC(C)C[C@@H]1NC(=O)[C@H](C)NC(=O)[C@H](CC(C)C)NC(=O)[C@H](Cc2ccc(O)cc2)NC(=O)CSC[C@@H](C(=O)NCC(N)=O)NC(=O)[C@H](Cc2ccc(O)cc2)NC(=O)[C@H](CC(C)C)NC(=O)[C@H](Cc2ccc(O)cc2)NC(=O)[C@H](CCCNC(=N)N)NC(=O)[C@H](CC(N)=O)NC(=O)[C@@H]2CCCN2C(=O)[C@H](C)NC(=O)[C@H](CCCNC(=N)N)NC(=O)[C@H](CCCNC(=N)N)NC(=O)[C@H](C)NC(=O)[C@H](Cc2ccc(O)cc2)NC1=O` [L2A] ({CH2CO}-YLALYARRAPNRYLYCG-NH2; thioether N-16) reads “approximately 10 fold”.

A further data set deals with hEGF–hEGFR interaction (Homo sapiens, UniProt P00533). The data set can be described thus: hEGFR inhibition assay using AlphaLISA. Type of data set: biochemical.
Sequence of hEGF–hEGFR interaction (P00533 25-645 limits assumed): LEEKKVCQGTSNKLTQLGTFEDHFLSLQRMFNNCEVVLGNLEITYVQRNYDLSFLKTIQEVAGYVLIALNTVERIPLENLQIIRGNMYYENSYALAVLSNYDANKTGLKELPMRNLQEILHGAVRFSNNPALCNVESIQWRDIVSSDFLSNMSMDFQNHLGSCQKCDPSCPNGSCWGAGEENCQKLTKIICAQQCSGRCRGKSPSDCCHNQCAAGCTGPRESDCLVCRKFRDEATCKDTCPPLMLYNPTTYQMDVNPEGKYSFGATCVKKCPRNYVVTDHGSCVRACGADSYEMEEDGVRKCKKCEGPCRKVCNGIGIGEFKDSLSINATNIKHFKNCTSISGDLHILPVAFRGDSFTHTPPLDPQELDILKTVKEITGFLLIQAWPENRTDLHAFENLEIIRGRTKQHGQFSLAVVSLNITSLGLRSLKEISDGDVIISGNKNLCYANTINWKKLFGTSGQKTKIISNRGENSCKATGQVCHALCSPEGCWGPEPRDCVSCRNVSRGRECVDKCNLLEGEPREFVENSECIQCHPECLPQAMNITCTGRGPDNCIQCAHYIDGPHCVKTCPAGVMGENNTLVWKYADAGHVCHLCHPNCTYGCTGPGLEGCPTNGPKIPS
Conditions: not given
(In general: Alpha assays give light when donor and acceptor beads are brought close together.)
As for `CC(C)C[C@H](NC(=O)CNC(=O)[C@H](CCCNC(=N)N)NC(=O)CC(NC(=O)[C@@H]1CSCC(=O)N[C@H](Cc2ccc(O)cc2)C(=O)N[C@@H](C(C)C)C(=O)N[C@@H](Cc2ccc(O)cc2)C(=O)N1)c1ccccc1)C(=O)N[C@@H](CC(=O)O)C(=O)N1CCC[C@H]1C(=O)N[C@@H](CCCNC(=N)N)C(=O)N[C@@H](CC(C)C)C(=O)N[C@@H](CO)C(=O)N[C@@H](CCCNC(=N)N)C(=O)N[C@@H](Cc1ccccc1)C(=O)N[C@@H](CO)C(=O)NCC(N)=O` (stereo partly drawn) [D2β, ^AcyVYC^βXRGLDPRLSRFSG-NH2] ({CH2CO}-[dY]VYC[ξβ3hPhg]RGLDPRLSRFSG-NH2; thioether N-4), the “PPI inhibitory activity against hEGF–hEGFR interaction (in words)” value (“PPI inhibitory activity” for short) was “no inhibitory activity”. As to `CC(C)[C@@H]1NC(=O)[C@H](CCCNC(=N)N)NC(=O)[C@H](Cc2ccc(O)cc2)NC(=O)[C@H](C(C)C)NC(=O)[C@H](C(C)C)NC(=O)[C@H](CCCNC(=N)N)NC(=O)[C@H](CC(=O)O)NC(=O)[C@H](CC(=O)O)NC(=O)[C@H](C)NC(=O)[C@H](Cc2ccc(O)cc2)NC(=O)[C@H](Cc2ccc(O)cc2)NC(=O)[C@H](Cc2ccccc2)NC(=O)[C@@H](Cc2ccc(O)cc2)NC(=O)CSC[C@@H](C(=O)NCC(N)=O)NC(=O)[C@H](C)NC1=O` [D4A] ({CH2CO}-[dY]FYYADDRVVYRVACG-NH2; thioether N-15), the “PPI inhibitory activity” value is reported as “complete loss of the activity”.

On to `CC(C)[C@@H]1NC(=O)[C@H](CCCNC(=N)N)NC(=O)[C@H](Cc2ccc(O)cc2)NC(=O)[C@H](C(C)C)NC(=O)[C@H](C(C)C)NC(=O)[C@H](CCCNC(=N)N)NC(=O)[C@H](CC(=O)O)NC(=O)[C@H](CC(=O)O)NC(=O)CNC(=O)[C@H](Cc2ccc(O)cc2)NC(=O)[C@H](Cc2ccc(O)cc2)NC(=O)[C@H](Cc2ccccc2)NC(=O)[C@@H](Cc2ccc(O)cc2)NC(=O)CSC[C@@H](C(=O)NCC(N)=O)NC(=O)C(c2ccccc2)NC1=O` (stereo partly drawn) [D4α, ^AcyFYYGDDRVVYRVXCG-NH2] ({CH2CO}-[dY]FYYGDDRVVYRV[ξPhg]CG-NH2; thioether N-15), for which the “PPI inhibitory activity” value is given as “complete loss of the activity”.

Staying with this data set, now noted: mutant vs parent L2β, D3β or D4β.
With `CC(C)[C@@H]1NC(=O)[C@H](CCCNC(=N)N)NC(=O)[C@H](Cc2ccc(O)cc2)NC(=O)[C@H](C(C)C)NC(=O)[C@H](C(C)C)NC(=O)[C@H](CCCNC(=N)N)NC(=O)[C@H](CC(=O)O)NC(=O)[C@H](CC(=O)O)NC(=O)CCNC(=O)[C@H](Cc2ccc(O)cc2)NC(=O)[C@H](Cc2ccc(O)cc2)NC(=O)[C@H](Cc2ccccc2)NC(=O)[C@@H](Cc2ccc(O)cc2)NC(=O)CSC[C@@H](C(=O)NCC(N)=O)NC(=O)CCNC1=O` [D4βG] ({CH2CO}-[dY]FYY[βAla]DDRVVYRV[βAla]CG-NH2; thioether N-15), the “fold increase of IC50 compared to the parent peptide” value (“fold increase of IC50” below) came out at 2.2 fold.

For the compound `CC(C)C[C@@H]1NC(=O)CC(c2ccccc2)NC(=O)[C@H](CC(C)C)NC(=O)[C@H](Cc2ccc(O)cc2)NC(=O)CSC[C@@H](C(=O)NCC(N)=O)NC(=O)[C@H](Cc2ccc(O)cc2)NC(=O)[C@H](CC(C)C)NC(=O)[C@H](Cc2ccc(O)cc2)NC(=O)[C@H](CCCNC(=N)N)NC(=O)[C@H](CC(N)=O)NC(=O)[C@@H]2CCCN2C(=O)CC(c2ccccc2)NC(=O)[C@H](CCCNC(=N)N)NC(=O)[C@H](CCCNC(=N)N)NC(=O)C(c2ccccc2)NC(=O)[C@H](Cc2ccc(O)cc2)NC1=O` (stereo partly drawn) [L2α.2, ^AcYL^βXLYXRR^βXPNRYLYCG-NH2] ({CH2CO}-YL[ξβ3hPhg]LY[ξPhg]RR[ξβ3hPhg]PNRYLYCG-NH2; thioether N-16), the “fold increase of IC50” value was 460 fold. Regarding `CC(C)C[C@@H]1NC(=O)CC(c2ccccc2)NC(=O)[C@H](CC(C)C)NC(=O)[C@H](Cc2ccc(O)cc2)NC(=O)CSC[C@@H](C(=O)NCC(N)=O)NC(=O)[C@H](Cc2ccc(O)cc2)NC(=O)[C@H](CC(C)C)NC(=O)[C@H](Cc2ccc(O)cc2)NC(=O)[C@H](CCCNC(=N)N)NC(=O)[C@H](CC(N)=O)NC(=O)[C@@H]2CCCN2C(=O)CC(c2ccccc2)NC(=O)[C@H](CCCNC(=N)N)NC(=O)[C@H](CCCNC(=N)N)NC(=O)CCNC(=O)[C@H](Cc2ccc(O)cc2)NC1=O` (stereo partly drawn) [L2βG.2, ^AcYL^βXLY^βGRR^βXPNRYLYCG-NH2] ({CH2CO}-YL[ξβ3hPhg]LY[βAla]RR[ξβ3hPhg]PNRYLYCG-NH2; thioether N-16), the “fold increase of IC50” value worked out at 1270 fold.
